Laboratory results reported in ChEMBL document CHEMBL1142581, “Resveratrol derivatives from the roots of Vitis thunbergii” (J Nat Prod, 2005).

Tests used:
[1] = Antioxidant activity assessed as ABTS radical scavenging activity; assay type: functional
Outline: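 ABTS radical cation generated from 7.5 mM ABTS with 2.5 mM […], then diluted. Various concentrations of vehicle, test agents or Trolox (positive control) were mixed with an equal volume of the diluted radical solution for 6 min. Remaining radical was read as absorbance at 734 nm. EC50 calculated, mean ± SD (n=6).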

[2] = Antiplatelet activity against citreated rabbit platelet assessed as inhibition of 9,11-dideoxy-11 alpha, 9 alpha epoxy-methanoprostaglandin F2alpha-induced platelet aggregation; assay type: functional, cell-based; conditions: Oryctolagus cuniculus
Outline: (§1)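 Washed platelets from fresh rabbit blood, preincubated 2 min at 37 °C with various compound concentrations or 0.5% DMSO (control), then challenged with arachidonic acid or U46619. Turbidimetric aggregation: platelet suspension set as 0% and platelet-free Tyrode solution as 100%. Inhibition % = [1 − sample/control aggregation] × 100. IC50 reported as mean ± SD (n=4).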

[3] = Antiplatelet activity against citreated rabbit platelet assessed as arachidonic acid-induced platelet aggregation; assay type: functional, cell-based; conditions: Oryctolagus cuniculus; outline: as §1

SMILES | EC50 [1] [µM] | IC50 [2] [µM] | IC50 [3] [µM]
Oc1ccc([C@H]2Oc3cc(O)cc(/C=C/c4ccc5c(c4)[C@H](c4cc(O)cc6c4[C@H](c4cc(O)cc(O)c4)[C@@H](c4ccc(O)cc4)O6)[C@H](c4ccc(O)cc4)O5)c3[C@@H]2c2cc(O)cc(O)c2)cc1 | 4.8 | 3.9 | 5.7
O=Cc1ccc2c(c1)C(c1cc(O)cc3c1[C@H](c1cc(O)cc(O)c1)[C@@H](c1ccc(O)cc1)O3)[C@H](c1ccc(O)cc1)O2 (some centres undefined) | 4.4 | 3.1 | 7
Oc1ccc(/C=C/c2cc(O)cc3c2[C@H](c2cc(O)cc(O)c2)[C@@H](c2ccc(O)cc2)O3)cc1 | 2.8 | > 100 | > 100
Oc1ccc([C@@H]2c3c(O)cc4c5c3[C@@H]([C@@H](c3ccc(O)cc3)c3c(O)cc(O)cc3[C@@H]5[C@@H](c3ccc(O)cc3)O4)[C@H]2c2cc(O)cc(O)c2)cc1 [AMPELOPSIN C] | 5.4 | 5.9 | 8.1
CC(=O)Oc1ccccc1C(=O)O [ASPIRIN] |  |  | 32.7
Oc1ccc(/C=C/c2cc(O)cc3c2[C@@H](c2cc(O)cc4c2[C@H](c2cc(O)cc5c2[C@@H](c2cc(O)cc(O)c2)[C@H](c2ccc(O)cc2)O5)[C@@H](c2ccc(O)cc2)O4)[C@H](c2ccc(O)cc2)O3)cc1 [MIYABENOL A] | 6.6 | 7.5 | 9
Cc1c(C)c2c(c(C)c1O)CCC(C)(C(=O)O)O2 (centres undefined) [TROLOX] | 28.4 |  | 
Oc1ccc([C@H]2c3c(O)cc(O)cc3[C@H]3c4c(cc(O)cc4[C@@H]2c2cc(/C=C/c4cc(O)cc5c4[C@H](c4cc(O)cc(O)c4)[C@@H](c4ccc(O)cc4)O5)ccc2O)O[C@@H]3c2ccc(O)cc2)cc1 [VITISIN A] | 13.8 | 13.3 | 10.3
O=Cc1ccc(O)c([C@H]2c3cc(O)cc4c3[C@H](c3cc(O)cc(O)c3[C@@H]2c2ccc(O)cc2)[C@@H](c2ccc(O)cc2)O4)c1 [VITISINOL B] | 3.6 | 7.8 | > 100
O=C1C=C(/C=C/c2ccc(O)cc2)C[C@@H](c2cc(O)cc(O)c2)[C@H](c2ccc(O)cc2)C1 [VITISINOL C] | 4.5 | 10.5 | 13.4
O=C1C=C(/C=C/c2ccc(O)cc2)[C@H]2C(=O)[C@@H]1[C@H](c1ccc(O)cc1)[C@H]2c1cc(O)cc(O)c1 [VITISINOL D] | 4.1 | 5.7 | 15
